In article PMC3920459 (The Journal of organic chemistry, 2013):
Entries after “also recorded” stand apart in the source; their conditions may differ.

Legend:
[1] = system: A549, non-small cell lung carcinoma; test: IC50 determination for adherent cells using SRB, A549; type: cell-based, human; conditions: read-out: IC50 A549, 48-hour exposure
[2] = system: human cell lines U-937, HeLa, A549, BT549, IMR90; test: 48-hour cell death panel; type: cell-based; conditions: for activity against the cell lines of Table 3 (in words): 48-hour exposure, concentrations up to 10 μM
Summary of the method: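 Adherent lines seeded at 5,000 (HeLa) or 2,000 (A549, BT549, IMR90) cells/well and attached 2–3 h, in RPMI-1640 or, for IMR90, EMEM, each with 10% FBS. Test compound at 1 nM–10 μM on a half-log scale, in triplicate with 1% DMSO final, for 48 h continuous at 37 °C and 5% CO2. Cells fixed in cold 10% TCA and stained with SRB; dye read at 510 nm. IC50 from ≥3 independent experiments.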

BT549, breast carcinoma = test: IC50 determination for adherent cells using SRB, BT549; type: cell-based, human; conditions: for IC50: read-out: IC50 BT549, SRB
HeLa, cervical carcinoma = test: IC50 determination for adherent cells using SRB, HeLa; type: cell-based, human; conditions: read-out: IC50 HeLa, 48-hour exposure
[3] = system: IMR90, immortalized lung fibroblasts; test: IC50 determination for adherent cells using SRB, IMR90; type: cell-based, human; conditions: read-out: IC50 IMR90, 48-hour exposure, immortalized normal cell line
U-937, lymphoma = test: IC50 determination for non-adherent cells using MTS, U-937; type: cell-based, human; conditions: for IC50: read-out: IC50 U-937, MTS
[4] = system: Jurkat, acute T-cell leukemia; test: IC50 determination using MTS, Jurkat; type: cell-based, human; conditions: read-out: IC50 Jurkat, 48-hour
[5] = system: Daudi, Burkitt’s lymphoma; test: IC50 determination using MTS, Daudi; type: cell-based, human; conditions: read-out: IC50 Daudi, 48-hour
[6] = system: CEM, acute lymphoblastic leukemia; test: IC50 determination using MTS, CEM; type: cell-based, human; conditions: read-out: IC50 CEM, 48-hour
[7] = system: HL-60, acute promyelocytic leukemia; test: IC50 determination using MTS, HL-60; type: cell-based, human; conditions: read-out: IC50 HL-60, 48-hour
CA46, Burkitt’s lymphoma = test: IC50 determination using MTS, CA46; type: cell-based, human; conditions: read-out: IC50 CA46, 48-hour
[8] = system: tubulin dynamics in HeLa cells; test: Tubulin confocal microscopy; type: cell-based, human; conditions: 16 hours
[9] = system: multiple tumor cell lines; conditions: cited from earlier work
U-937 cells [10] = test: Western blot analysis of procaspase-3 and PARP-1 cleavage; type: cell-based, human; conditions: 24 hours; 2×, 4×, 6× the 48-hour IC50
anthropods = conditions: cited from earlier work
U-937 cells [11] = test: Apoptosis with Annexin V-FITC and propidium iodide; type: cell-based, human; conditions: 21 hours; 4× and 6× the 48-hour IC50
cells = conditions: cited from earlier work
U-937 cells [12] = test: Cell cycle arrest in thymidine-synchronized cells; type: cell-based, human; conditions: synchronized U-937 cells, 16 hours
human erythrocytes = test: Hemolysis assay using human erythrocytes; type: cell-based
[13] = mice, in vivo; cited from earlier work
[14] = system: glycogen synthase kinase-3β; conditions: cited from earlier work

Row | IC50 [1] [µM] | IC50 (BT549, breast carcinoma; 48-hour exposure) [µM] | IC50 (HeLa, cervical carcinoma) [µM] | IC50 (U-937, lymphoma; 48-hour exposure) [nM] | IC50 [4] [nM] | IC50 [5] [nM] | IC50 [6] [nM] | IC50 [7] [nM] | IC50 (CA46, Burkitt’s lymphoma) [nM] | Compound | activity against the cell lines of Table 3 (in words) [2] | IC50 [3] [µM] | other results
1 | > 10 | > 10 | > 10 | > 10000 |  |  |  |  |  | COC1NC(=O)c2ccc(Br)n2C1Cc1c[nH]c(=O)n1C (single isomer, unassigned; (+)) [(+)-39, (+)-O-methyl-pre-agelastatin A] | none | > 10 | 
2 | > 10 | > 10 | > 10 | > 10000 |  |  |  |  |  | (−)-dehydroagelastatin A [(−)-51] | none | > 10 | 
3 | > 10 | > 10 | > 10 | > 10000 | > 10000 | > 10000 | > 10000 | > 10000 | > 10000 | O=C1N[C@H]2[C@@H]3NC(=O)c4cc(Br)c(Br)n4[C@@H]3C[C@@]2(O)N1 [(−)-6, (−)-agelastatin F] | no activity | > 10 | 
4 |  |  |  |  |  |  |  |  |  | CC(=O)O[C@H]1C(=O)[C@@]2(C)[C@H]([C@H](OC(=O)c3ccccc3)[C@]3(O)C[C@H](OC(=O)[C@H](O)[C@@H](NC(=O)c4ccccc4)c4ccccc4)C(C)=C1C3(C)C)[C@]1(OC(C)=O)CO[C@@H]1C[C@@H]2O [Taxol, reference compound] |  |  | tubulin fluorescence (tubulin dynamics within cells) [8]: heightened
5 | > 10 | > 10 | > 10 | > 10000 |  |  |  |  |  | (−)-di-epi-agelastatin C [(−)-52] | none | > 10 | 
6 | > 10 | > 10 | > 10 | > 10000 |  |  |  |  |  | COC1NC(=O)c2ccc(Br)n2C1Cc1c[nH]c(=O)[nH]1 (single isomer, unassigned; (+)) [(+)-53, (+)-O-methyl-pre-agelastatin D] | none | > 10 | 
7 | > 10 | > 10 | > 10 | > 10000 | 5310 ± 350 | 7200 ± 2900 | 2100 ± 1300 | > 10000 | > 10000 | CN1C(=O)N[C@@]2(O)[C@@H]3NC(=O)c4ccc(Br)n4[C@@H]3C[C@@]12O [(−)-3, (−)-agelastatin C] | no activity; also recorded: completely abolishes activity | > 10 | 
8 | > 10 | 4.8 ± 1.1 | 4.8 ± 1.2 | 1060 ± 160 | 750 ± 440 | 460 ± 280 | 290 ± 200 | 2400 ± 1000 | 1070 ± 420 | (−)-agelastatin B [(−)-2] | weak activity | > 10 | 
9 | 0.92 ± 0.16 | 0.631 ± 0.082 | 1 ± 0.2 | 240 ± 33 | 210 ± 63 | 202 ± 15 | 74 ± 25 | 540 ± 120 | 460 ± 240 | O=C1N[C@H]2[C@@H]3NC(=O)c4ccc(Br)n4[C@@H]3C[C@@]2(O)N1 [(−)-4, (−)-agelastatin D] |  | 2.75 ± 0.6 | activation of procaspase-3 to caspase-3 and cleavage of PARP-1 (U-937 cells [10]): induced dose-dependent activation of procaspase-3 to active caspase-3, and cleavage of PARP-1; phosphatidylserine exposure / PI inclusion (apoptosis) (U-937 cells [11]): induced dose-dependent apoptosis; activity against BT549 cells (in words) (BT549, breast carcinoma; 48-hour exposure): modest activity; cell cycle arrest (U-937 cells [12]): dose-dependent G2/M cell cycle arrest; tubulin fluorescence (tubulin dynamics within cells) [8]: no change in tubulin fluorescence; activity against U-937 cells (in words) (U-937, lymphoma; 48-hour exposure): reasonable activity

Row | Compound | IC50 [1] [µM] | IC50 (BT549, breast carcinoma; 48-hour exposure) [µM] | IC50 (HeLa, cervical carcinoma) [µM] | IC50 (U-937, lymphoma; 48-hour exposure) [nM] | IC50 [4] [nM] | IC50 [5] [nM] | IC50 [6] [nM] | IC50 [7] [nM] | IC50 (CA46, Burkitt’s lymphoma) [nM] | activity against the cell lines of Table 3 (in words) [2] | IC50 [3] [µM] | other results
10 | CN1C(=O)N[C@H]2[C@@H]3NC(=O)c4ccc(Br)n4[C@@H]3C[C@]21O [(−)-1, (−)-agelastatin A] | 1.05 ± 0.14 | 0.278 ± 0.076 | 0.708 ± 0.09 | 67 ± 3 | 74 ± 7 | 20 ± 3 | 20 ± 2 | 138 ± 66 | 187 ± 71 | highest potency in all cell lines tested | 1.11 ± 0.35 | anti-neoplastic activity against multiple tumor cell lines [9]: modest anti-neoplastic activity; activation of procaspase-3 to caspase-3 and cleavage of PARP-1 (U-937 cells [10]): induced dose-dependent activation of procaspase-3 to active caspase-3, and cleavage of PARP-1; toxicity towards anthropods (anthropods): exhibits toxicity; phosphatidylserine exposure / PI inclusion (apoptosis) (U-937 cells [11]): induced dose-dependent apoptosis; cell cycle arrest (cells): arrest in the G2/M-phase of the cell cycle; enhanced activity in BT549 relative to the other cell lines (BT549, breast carcinoma; 48-hour IC50 comparison): 4 ×; cell cycle arrest (U-937 cells [12]): dose-dependent G2/M cell cycle arrest; concentration without effect on normal red blood cells (human erythrocytes; hemolysis after 2 h): > 333 µM; hemolytic activity (nonspecific hemolysis of red blood cells) (human erythrocytes; tested at 333 μM, 2 h): none; penetration into CNS compartments [13]: able to penetrate into CNS compartments; tubulin fluorescence (tubulin dynamics within cells) [8]: no change in tubulin fluorescence; enhanced activity in U-937 relative to the other cell lines (U-937, lymphoma; 48-hour IC50 comparison): 20 ×; inhibition of glycogen synthase kinase-3β [14]: moderately inhibits
11 | CO[C@@]12C[C@@H]3[C@@H](NC(=O)c4ccc(Br)n43)[C@@H]1NC(=O)N2C [(−)-5, (−)-agelastatin E] | > 10 | 6.9 ± 2.5 | 8.6 ± 0.81 | 2560 ± 130 | 1500 ± 330 | 1410 ± 530 | 830 ± 370 | 4600 ± 3600 | 2450 ± 950 | weak activity | > 10 | reduction in anticancer potency relative to (−)-agelastatin A (1) ([2]; comparison of 48-hour IC50 values): > 10 fold
12 | (−)-O-methyl-di-epi-agelastatin A [(−)-50] | > 10 | > 10 | > 10 | > 10000 |  |  |  |  |  | none | > 10 | 
